Source: PubChem BioAssay
FID counter – displaces DNA intercalator in HCV helicase counter-screen | DNA fluorescent intercalator displacement, fluorescence | inhibition, % at 7.9 µM | 0.17% of 290,000 active | AID 1845; in the data active means inhibition above about 37%;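 further: 0% = vehicle and 100% = reference compound; higher means more ethidium bromide displaced from hairpin DNA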
UBC9 SUMO inh – blocks human SUMOylation mediated by UBC9; P63279; HTRF SUMOylation assay, SAE1/SAE2 + UBC9, in vitro; inhibition, % at 35 µM; 0.36% of 290,000 active; in the data active means inhibition above about 50%, passing the limit was not always enough
Target sequence (P63279 whole entry, looked up): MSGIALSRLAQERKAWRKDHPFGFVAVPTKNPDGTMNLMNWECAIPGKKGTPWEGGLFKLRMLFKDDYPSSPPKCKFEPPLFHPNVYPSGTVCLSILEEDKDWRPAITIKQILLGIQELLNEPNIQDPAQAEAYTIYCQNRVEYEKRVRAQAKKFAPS
IMP-1 inh – inhibitors of Pseudomonas aeruginosa IMP-1 metallo-beta-lactamase; 0.45% of 290,000 active; purified IMP-1, nitrocefin hydrolysis, epi-absorbance fluorescence; inhibition, % at 5.6 µM;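 active means inhibition above the mean plus 3 SD of all compounds in the same screening run, cut at about 4.5% in these data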;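 further: 0% = IMP-1 with DMSO and 100% = DMSO wells lacking enzyme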
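Assay system: purified IMP-1; Quantity: IMP-1 0.2 nM before substrate addition; Medium: HEPES buffer pH 7.1 with ZnSO4 and Brij 35; Incubation: 15 min enzyme–compound preincubation, then 25 min nitrocefin reaction, 25 °C; Signal: fluorescence quenching readout, ex 480/em 530 nm; Controls: DMSO with and without IMP-1; Repeats: singlicate testing.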
HCV NS3 hel inh – blocks Hepatitis C virus NS3 helicase unwinding | NS3 helicase DNA unwinding, Cy5 molecular beacon fluorescence | inhibition, % at 10.9 µM | 0.56% of 290,000 active;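 active means inhibition above the mean of all tested compounds plus 3 SD, set per campaign, cut at about 35% in these data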;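 further: 0% = DMSO wells and 100% = thioflavine S control wells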
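assay system = NS3 helicase fragment of HCV | buffer or medium = MOPS pH 6.5, MgCl2, DTT, Tween20, BSA | timing = 60 min unwinding reaction at 25 °C after ATP addition | signal = Cy5 beacon fluorescence read at start and 1 h | read-out basis = % inhibition of unwinding | control set = low DMSO, high thioflavine S at 110 µM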
VIM-2 inhibitor – inhibitors of Pseudomonas aeruginosa VIM-2 metallo-beta-lactamase. inhibition, % at 5.6 µM. purified VIM-2, nitrocefin hydrolysis, epi-absorbance fluorescence. 0.89% of 290,000 active;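 active means inhibition above the mean of all tested compounds plus 3 SD, cutoff set per screening run, cut at about 7.5% in these data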;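 further: red hydrolysis product quenches plate fluorescence so inhibitors raise well fluorescence; 0% = enzyme with DMSO and 100% = DMSO without enzyme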
The depositor's hits bear a star. In the library only some 2.1% were active in any assay of this set; here they are far more common.

SMILES	FID counter	UBC9 SUMO inh	IMP-1 inh	HCV NS3 hel inh	VIM-2 inhibitor
COc1cccc(/C=C2/C(=O)NN(c3ccccc3)C2=O)c1	-7.6	-1.8	-0.6	23.8	-1.1
CCN(CC)c1ccc2c(c1)OC(N)=C(C#N)C2c1cccnc1 (stereo not given)	-12.4	2.1	9.6*	5.3	6.1
Cc1ccc(-c2ccc(/C=C/C(=O)c3ccccc3)o2)cc1	-16.5	43.4	1.7	22.5	0.3
COc1ccccc1N1CC(C(=O)Nc2nnc(SCC(=O)N3CCOCC3)s2)CC1=O (stereo not given)	-27.8	7.4	-3.3	10.9	-0.5
O=C(O)c1ccccc1NC(=O)c1ccccc1Nc1ccccc1	11.1	11.8	-2.7	-8.0	-0.2
CCN(CC(=O)Nc1ccc2c(c1)OCCO2)C(=O)COc1ccc(C)cc1	-24.0	9.2	0.3	-5.1	-0.2
CCC(C)NC(=O)c1cc(Cl)c(NC(=O)C2=C(C)OCCS2)cc1OC (stereo not given)	-28.8	12.7	-1.3	8.3	1.0
Cc1cc(-c2nnc(CCC(=O)NC(C)(C)C34CC5CC(CC(C5)C3)C4)o2)no1	-35.7	4.9	-1.9	-2.4	-1.1
Cc1cc2nc(/N=C(\N)NC(=O)C(C)C)nc(C)c2cc1C	-2.9	8.2	-2.8	-1.9	-0.3
CCOCCCNC(=O)c1ccc(OC2CCN(C(C)=O)CC2)c(OC)c1	-11.4	9.3	-2.2	-8.6	-2.1
CCCC(c1c(C)n(C)n(-c2ccccc2)c1=O)c1c(C)n(C)n(-c2ccccc2)c1=O	-17.6	1.5	-1.4	-2.7	-2.8
O=C(Nc1ccc(F)cc1)N1CCN(c2ccc3nnc(-c4ccc(F)cc4)n3n2)CC1	-5.6	18.2	-2.3	10.4	3.3
O=C(CCN1C(=O)S/C(=C\c2ccccc2)C1=O)NC1CCS(=O)(=O)C1 (stereo not given)	-11.6	9.0	-0.9	6.8	-0.4
O=[N+]([O-])c1ccccc1S(=O)(=O)Nc1cccnc1	-2.6	-4.4	-2.4	-3.4	0.2
Cc1cc(C)cc(N2CC(C)Cn3c2nc2c3c(=O)[nH]c(=O)n2C)c1 (stereo not given)	-34.1	-2.7	-4.7	-10.1	8.6*
CC(Nc1nc(N2CCN(S(C)(=O)=O)CC2)nc2ccccc12)c1ccccc1 (stereo not given)	8.2	13.1	4.5*	-2.8	1.3
COc1ccc(C(=O)Nc2ccc(-c3nnn(CC(=O)NCc4ccco4)n3)cc2)cc1	-5.6	60.8*	-3.1	13.5	-1.9
Nc1cccc2[nH]c(C(F)(F)F)nc12	7.2	-3.4	14.9*	11.7	2.6
Cc1ccccc1OCCNc1cc(N2CC(C)NC(C)C2)ccc1[N+](=O)[O-] (stereo not given)	38.9*	-10.7	-2.7	-58.5	-2.9
Cc1ccc(/C=C(\CCC(=O)O)c2nc3ccccc3s2)cc1[N+](=O)[O-]	-20.3	10.7	-1.5	10.1	8.8*
Cc1ccc(C)c2nc3sc(C(=O)O)cc3cc12	-16.6	9.7	-3.6	-0.3	9.6*
Cc1cccc(NC2=NCC(=O)N2Cc2ccccc2)c1	-1.9	13.7	8.6*	3.2	-3.5
COc1ccccc1C1=NOC(CN2C(=O)c3ccccc3S2(=O)=O)C1 (stereo not given)	-14.5	14.3	-3.7	-2.8	7.7*
N#CCCN(C(=O)Nc1ccc(Cl)cc1)c1ccccc1	-2.3	-4.1	2.3	2.5	-1.2
CN1CCN(c2ccc(NC(=S)NC(=O)c3cccc4c(Cl)cccc34)cc2)CC1	2.3	6.2	-1.6	-81.6	8.3*
SMILES	FID counter	UBC9 SUMO inh	IMP-1 inh	HCV NS3 hel inh	VIM-2 inhibitor
CCN(CC)C(=O)c1sc2nc(-c3ccncc3)[nH]c(=O)c2c1C	-13.3	51.9*	1.9	-2.6	1.8
Oc1ccccc1CNc1cccc2cccnc12	1.0	75.8*	-0.7	1.0	-1.4
COCc1cc(=O)[nH]c(N2CCN(Cc3ccc4c(c3)OCO4)CC2)n1	-16.0	5.6	2.5	7.9	1.0
CCC(=O)Nc1sccc1C(=O)OC	-8.0	5.4	-3.7	11.6	-0.7
O=C1c2ccccc2S(=O)(=O)N1CC1CC(c2ccccc2Cl)=NO1 (stereo not given)	-10.4	4.7	-1.3	-3.6	-1.6
On1c(-c2ccccc2)nc2ccccc21	-4.4	15.6	-1.5	-14.6	-0.9
CC(=O)c1ccc(-n2c(C)c(C(C)=O)c3cc(O)ccc32)cc1	-1.4	3.2	-1.5	-4.9	10.1*
CCOC(=O)c1c(NC(=O)C2C3CCC(O3)C2C(=O)O)sc2c1CCC(CC)C2 (stereo not given)	-45.7	14.9	-1.6	30.0	-2.2
CC(Oc1ccc2ccc(=O)oc2c1)C(=O)NC1CC(C)(C)NC(C)(C)C1 (stereo not given)	4.4	1.1	-1.9	-2.1	-0.1
